Measurements published in ChEMBL document CHEMBL1133105, “Antimalarial, antitrypanosomal, and antileishmanial activities and cytotoxicity of bis(9-amino-6-chloro-2-methoxyacridines): influence of the linker” (J Med Chem, 2000).

How the values were obtained:
Trypanosoma cruzi [1] = assay: (§1) In Vitro evaluation for the percentage of activity towards Trypanosoma cruzi at 6.25 uM Concentration; Toxic upon mouse primary peritoneal macrophages; format: ADME, organism-based
Outline: (§2)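 Mouse peritoneal macrophages, 30 000/well, infected after 24 h with about 100 000 T. cruzi trypomastigotes per well plus 2-fold drug dilutions (12.5–1.56 µM). Incubated 4 days at 37 °C, 5% CO2. Methanol-fixed, Giemsa-stained and scored microscopically as % reduction of total parasite load (free trypomastigotes plus intracellular amastigotes) versus untreated controls.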

Trypanosoma cruzi [2] = assay: (§3) In Vitro evaluation for the percentage of activity towards Trypanosoma cruzi at 3.13 uM Concentration; Toxic upon mouse primary peritoneal macrophages; format: ADME, organism-based; outline: as §2
MRC5 [3] = assay: Cytotoxicity on MRC-5 cells at 3.13 uM; format: functional; conditions: Homo sapiens
Outline: (§4)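 MRC-5 human diploid embryonic lung cells seeded at 5 000/well, washed after 24 h, then given 2-fold drug dilutions (25, 12.5, 6.25, 3.13 µM) in RPMI + 5% FCS, final DMSO below 0.5%. Incubated 7 days at 37 °C, 5% CO2. MTT colorimetric read-out, scored as % reduction of absorbance at 540 nm versus untreated controls.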

MRC5 [4] = assay: Cytotoxicity on MRC-5 cells at 6.25 uM; format: functional; conditions: Homo sapiens; outline: as §4
Trypanosoma cruzi [5] = assay: In Vitro evaluation for the percentage of activity towards Trypanosoma cruzi at 12.5 uM Concentration; Toxic upon mouse primary peritoneal macrophages; format: organism-based; outline: as §2
Trypanosoma brucei [6] = assay: Percentage of activity against Trypanosoma brucei at 3.13 uM; format: functional
Outline: (§5)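 Bloodstream-form T. brucei in HMI-9 medium, 10 000 parasites/well, exposed to 12.5, 6.25, 3.13 and 1.56 µM drug for 4 days. Read-out is % inhibition of parasite multiplication. Macrophage toxicity judged on mouse primary peritoneal macrophages.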

Leishmania infantum [7] = assay: In Vitro evaluation for the percentage of activity towards Leishmania infantum 6.25 uM Concentration; Toxic upon mouse primary peritoneal macrophages; format: organism-based
Outline: (§6)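 Starch-stimulated mouse peritoneal macrophages, 30 000/well, infected after 24 h with spleen-derived L. infantum amastigotes (10:1) together with 2-fold drug dilutions (12.5–1.56 µM). Incubated 7 days at 37 °C, 5% CO2. Wright-stained slides scored microscopically as % reduction of total parasite load or of infected macrophages. Uninfected treated cultures judged microscopically for macrophage toxicity.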

MRC5 [8] = assay: Cytotoxicity on MRC-5 cells at 25 uM; format: functional; conditions: Homo sapiens; outline: as §4
Leishmania infantum [9] = assay: (§7) In Vitro evaluation for the percentage of activity towards Leishmania infantum at 1.56 uM Concentration; Toxic upon mouse primary peritoneal macrophages; format: organism-based; outline: as §6
MRC5 [10] = assay: Cytotoxicity on MRC-5 cells at 12.5 uM; format: functional; conditions: Homo sapiens; outline: as §4
Leishmania infantum [11] = assay: In Vitro evaluation for the percentage of activity towards Leishmania infantum at 12.5 uM Concentration; Toxic upon mouse primary peritoneal macrophages; format: organism-based; outline: as §6
Trypanosoma brucei [12] = assay: Percentage of activity against Trypanosoma brucei at 6.25 uM; format: functional; outline: as §5
Trypanosoma brucei [13] = assay: Percentage of activity against Trypanosoma brucei at 1.56 uM; format: functional; outline: as §5
Leishmania infantum [14] = assay: (§8) In Vitro evaluation for the percentage of activity towards Leishmania infantum at 3.13 uM Concentration; Toxic upon mouse primary peritoneal macrophages; format: organism-based; outline: as §6
Plasmodium falciparum [15] = assay: In vitro sensitivity for Plasmodium falciparum FcB1R; format: functional, organism-based
Outline: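 Asynchronous P. falciparum cultures in human erythrocytes (0.5% parasitemia, 1% haematocrit) exposed to serially diluted drug for 24 h at 37 °C. [3H]hypoxanthine (0.5 µCi/well) then added for a further 24 h. Uptake compared with drug-free controls on the same plate. IC50 taken from the concentration–response curve, averaged over independent experiments. DMSO ≤0.1%.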

Trypanosoma brucei [16] = assay: Percentage of activity against Trypanosoma brucei at 12.5 uM; format: functional; outline: as §5
Trypanosoma cruzi [17] = assay: In Vitro evaluation for the percentage of activity towards Trypanosoma cruzi at 1.56 uM Concentration; Toxic upon mouse primary peritoneal macrophages; format: functional; outline: as §2
Leishmania infantum [18] = assay: In Vitro inhibition concentration against Amastigote form of Leishmania infantum
MRC5 [19] = assay: In Vitro cytotoxicity on MRC-5 cells; format: functional; conditions: Homo sapiens; outline: as §4
Trypanosoma cruzi [20] = assay: Percentage of activity against Trypanosoma cruzi at 1.56 uM; format: functional; outline: as §2
Leishmania infantum [21] = assay: Percentage of activity against Leishmania infantum at 6.25 uM; Toxic upon mouse primary peritoneal macrophages; format: functional, organism-based; outline: as §6
Trypanosoma brucei [22] = assay: In Vitro evaluation for the percentage of activity towards Trypanosoma brucei at 3.13 uM Concentration; format: functional; outline: as §5
Trypanosoma cruzi [23] = assay: as §3; format: functional, organism-based; outline: as §2
Trypanosoma cruzi [24] = assay: Percentage of activity against Trypanosoma cruzi at 12.5 uM; Toxic upon mouse primary peritoneal macrophages; format: functional, organism-based; outline: as §2
Leishmania infantum [25] = assay: as §8; format: functional, organism-based; outline: as §6
Leishmania infantum [26] = assay: as §7; format: functional, organism-based; outline: as §6
Leishmania infantum [27] = assay: Percentage of activity against Leishmania infantum at 12.5 uM Concentration; Toxic upon mouse primary peritoneal macrophages; format: functional, organism-based; outline: as §6
Trypanosoma cruzi [28] = assay: as §1; format: functional, organism-based; outline: as §2
Plasmodium falciparum [29] = assay: Parasite growth inhibition against Plasmodium falciparum F32A; format: functional, organism-based
Outline: (§9)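 Asynchronous cultures of each strain on human erythrocytes (0.5% parasitemia, 1% final hematocrit) were exposed to serially diluted drug for 24 h at 37 °C. Then 0.5 µCi [3H]hypoxanthine per well was added for 24 h. Incorporation was compared with a drug-free control on the same plate. IC50 was taken from the concentration-response curve as the mean of several independent experiments. DMSO was at most 0.1%.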

Leishmania infantum [30] = assay: Percentage of activity against Leishmania infantum at 3.13 uM; format: functional; outline: as §6
Leishmania infantum [31] = assay: Percentage of activity against Leishmania infantum at 1.56 uM; format: functional; outline: as §6
Plasmodium falciparum [32] = assay: Parasite growth inhibition against Plasmodium falciparum FCR3; format: functional, organism-based; outline: as §9
Plasmodium falciparum [33] = assay: Growth inhibition of chloroquine-sensitive Plasmodium falciparum 3D7
Trypanosoma cruzi [34] = assay: Percentage of activity against Trypanosoma cruzi at 3.13 uM; format: functional; outline: as §2
Plasmodium falciparum [35] = assay: Parasite growth inhibition against Plasmodium falciparum FCM29; format: functional, organism-based; outline: as §9
Plasmodium falciparum [36] = assay: Growth inhibition against chloroquine-resistant Plasmodium falciparum K1; format: functional, organism-based; outline: as §9
Plasmodium falciparum [37] = assay: Parasite growth inhibition against Plasmodium falciparum GP1; format: functional, organism-based; outline: as §9
Plasmodium falciparum [38] = assay: Parasite growth inhibition against Plasmodium falciparum W2; format: functional, organism-based; outline: as §9
Trypanosoma brucei [39] = assay: In Vitro evaluation for the percentage of activity towards Trypanosoma brucei at 12.5 uM Concentration; Toxic upon mouse primary peritoneal macrophages; format: functional, organism-based; outline: as §5
Trypanosoma brucei [40] = assay: In Vitro inhibition concentration against Trypomastigote form of Trypanosoma brucei; format: functional, organism-based
Outline: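 Bloodstream-form trypomastigotes were grown in HMI-9 medium. 10 000 parasites per well were incubated with drug at 12.5, 6.25, 3.13 and 1.56 µM for 4 days, and parasite multiplication was assessed.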

Plasmodium falciparum [41] = assay: Inhibition of Plasmodium falciparum F32A
Plasmodium falciparum [42] = assay: Inhibition of Plasmodium falciparum 3D7
Plasmodium falciparum [43] = assay: Inhibition of Plasmodium falciparum W2
Plasmodium falciparum [44] = assay: Inhibition of Plasmodium falciparum FCR3

COc1ccc2nc3cc(Cl)ccc3c(NCCCN(CCCNc3c4ccc(Cl)cc4nc4ccc(OC)cc34)C(=O)CCC(N)=O)c2c1
Cytotoxicity (Trypanosoma cruzi [1]): Toxic | Cytotoxicity (Trypanosoma cruzi [2]): Toxic | cytotoxicity at 3.13 µM (MRC5 [3]): 100% | cytotoxicity at 6.25 µM (MRC5 [4]): 100% | Cytotoxicity (Trypanosoma cruzi [5]): Toxic | Parasite growth inhibition (Trypanosoma brucei [6]): 100% | Cytotoxicity (Leishmania infantum [7]): Toxic | cytotoxicity at 25 µM (MRC5 [8]): 100% | Cytotoxicity (Leishmania infantum [9]): Toxic | cytotoxicity at 12.5 µM (MRC5 [10]): 100% | Cytotoxicity (Leishmania infantum [11]): Toxic | Inhibition of parasite multiplication (Trypanosoma brucei [12]): 100% | Percent inhibition of parasite multiplication (Trypanosoma brucei [13]): 100% | Cytotoxicity (Leishmania infantum [14]): Toxic | IC50 (Plasmodium falciparum [15]): 40 nM | Inhibition of parasite multiplication (Trypanosoma brucei [16]): 100% | Cytotoxicity (Trypanosoma cruzi [17]): 95%

C[C@@H]1[C@H](O)[C@@H](C)/C=C/C=C/C=C/C=C/C=C/C=C/C=C/[C@H](O[C@@H]2O[C@H](C)[C@@H](O)[C@H](N)[C@@H]2O)C[C@@H]2O[C@](O)(C[C@@H](O)C[C@@H](O)[C@H](O)CC[C@@H](O)C[C@@H](O)CC(=O)O[C@H]1C)C[C@H](O)[C@H]2C(=O)O [AMPHOTERICIN B]
IC50 (Leishmania infantum [18]): 50 nM | CC50 (MRC5 [19]): 25 µM

COc1ccc2nc3cc(Cl)ccc3c(NCCCN(CCCNc3c4ccc(Cl)cc4nc4ccc(OC)cc34)C(=O)CCN(C)C)c2c1
Parasite load reduction (Trypanosoma cruzi [20]): 40% | Cytotoxicity (Leishmania infantum [21]): Toxic | Cytotoxicity (Trypanosoma brucei [22]): 100% | Cytotoxicity (Trypanosoma cruzi [23]): Toxic | cytotoxicity at 3.13 µM (MRC5 [3]): 30% | cytotoxicity at 6.25 µM (MRC5 [4]): 39% | Cytotoxicity (Trypanosoma cruzi [24]): Toxic | Cytotoxicity (Leishmania infantum [25]): Toxic | Cytotoxicity (Leishmania infantum [26]): Toxic | cytotoxicity at 25 µM (MRC5 [8]): 54% | cytotoxicity at 12.5 µM (MRC5 [10]): 40% | Cytotoxicity (Leishmania infantum [27]): Toxic | Inhibition of parasite multiplication (Trypanosoma brucei [12]): 100% | Cytotoxicity (Trypanosoma cruzi [28]): Toxic | Percent inhibition of parasite multiplication (Trypanosoma brucei [13]): 100% | IC50 (Plasmodium falciparum [15]): 39 nM

COc1ccc2nc3cc(Cl)ccc3c(NCCCN(CCCNc3c4ccc(Cl)cc4nc4ccc(OC)cc34)C(=O)C(CC(C)C)NC(=O)OC(C)(C)C)c2c1 (configuration not stated)
Parasite load reduction (Trypanosoma cruzi [20]): 40% | IC50 (Plasmodium falciparum [29]): 52 nM | Cytotoxicity (Leishmania infantum [21]): Toxic | Percent antileishmanial activity (reduction of parasite load) (Leishmania infantum [30]): 95% | Antileishmanial activity (% reduction of parasite load) (Leishmania infantum [31]): 90% | IC50 (Plasmodium falciparum [32]): 17 nM | cytotoxicity at 3.13 µM (MRC5 [3]): 42% | cytotoxicity at 6.25 µM (MRC5 [4]): 47% | Cytotoxicity (Trypanosoma cruzi [24]): Toxic | Parasite growth inhibition (Trypanosoma brucei [6]): 100% | IC50 (Plasmodium falciparum [33]): 48 nM | Reduction of T. cruzi parasite load (Trypanosoma cruzi [34]): 80% | IC50 (Plasmodium falciparum [35]): 13 nM | IC50 (Plasmodium falciparum [36]): 14 nM | cytotoxicity at 25 µM (MRC5 [8]): 55% | cytotoxicity at 12.5 µM (MRC5 [10]): 49% | Cytotoxicity (Leishmania infantum [27]): Toxic | Inhibition of parasite multiplication (Trypanosoma brucei [12]): 100% | Cytotoxicity (Trypanosoma cruzi [28]): Toxic | IC50 (Plasmodium falciparum [37]): 63 nM | Percent inhibition of parasite multiplication (Trypanosoma brucei [13]): 100% | IC50 (Plasmodium falciparum [15]): 27 nM | IC50 (Plasmodium falciparum [38]): 15 nM

COc1ccc2nc3cc(Cl)ccc3c(NCCCN(CCCNc3c4ccc(Cl)cc4nc4ccc(OC)cc34)C(=O)CCN3CCCC3)c2c1
Parasite load reduction (Trypanosoma cruzi [20]): 0% | Cytotoxicity (Leishmania infantum [21]): Toxic | Cytotoxicity (Trypanosoma cruzi [23]): Toxic | Cytotoxicity (Trypanosoma brucei [39]): Toxic | cytotoxicity at 3.13 µM (MRC5 [3]): 37% | cytotoxicity at 6.25 µM (MRC5 [4]): 39% | Cytotoxicity (Trypanosoma cruzi [24]): Toxic | Parasite growth inhibition (Trypanosoma brucei [6]): 100% | Cytotoxicity (Leishmania infantum [25]): Toxic | Cytotoxicity (Leishmania infantum [26]): Toxic | cytotoxicity at 25 µM (MRC5 [8]): 76% | cytotoxicity at 12.5 µM (MRC5 [10]): 65% | Cytotoxicity (Leishmania infantum [27]): Toxic | Inhibition of parasite multiplication (Trypanosoma brucei [12]): 100% | Cytotoxicity (Trypanosoma cruzi [28]): Toxic | Percent inhibition of parasite multiplication (Trypanosoma brucei [13]): 100% | IC50 (Plasmodium falciparum [15]): 91 nM

Nc1nc(N)nc(Nc2ccc([As]3SCC(CO)S3)cc2)n1 (configuration not stated) [MELARSOPROL]
CC50 (MRC5 [19]): 12.5 µM | IC50 (Trypanosoma brucei [40]): 200 nM

OC(c1cc(C(F)(F)F)nc2c(C(F)(F)F)cccc12)C1CCCCN1 (configuration not stated) [MEFLOQUINE]
IC50 (Plasmodium falciparum [41]): 62 nM | IC50 (Plasmodium falciparum [42]): 40 nM | IC50 (Plasmodium falciparum [43]): 30 nM | IC50 (Plasmodium falciparum [44]): 36 nM | IC50 (Plasmodium falciparum [15]): 6.9 nM
